Results on 27 compounds are retold here after ChEMBL document CHEMBL1124641, “Synthesis and antiinflammatory and analgesic activity of 5-aroyl-6-(methylthio)-1,2-dihydro-3H-pyrrolo[1,2-a]pyrrole-1-ca rboxyl ic acids and 1-methyl-4-(methylthio)-5-aroylpyrrole-2-acetic acids” (J Med Chem, 1989).

Data set [1] in a line: Therapeutic ratio of MED GI erosion to that of ED30 of rat paw. Type of data set: ADME. Put shortly:
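Ratio derived as the gastrointestinal erosion minimum effective dose divided by the ED30 from the carrageenan rat paw assay. The erosion dose (mg/kg per day) comes from a 7-day chronic dosing assay in rats.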

The species named for data set [2] is Rattus norvegicus. Kind of data set: Chronic gastrointestinal erosive activity in rats. Type of data set: functional. The note with it: read-out: MED. Summed up: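 Chronic 7-day gastrointestinal erosion assay in rats with daily dosing. The read-out is the minimum effective dose for erosion (mg/kg per day), with 15 rats where stated.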
Data set [3] relates to Rattus norvegicus. Put plainly: Antiinflammatory activity assessed by inhibition of carrageenan-induced edema in rats […]. Type of data set: functional. For orientation: The carrageenan paw model is a standard test of acute inflammation.
Another data set has as its system Mus musculus. Put plainly: Analgesic activity was assessed from the ability to inhibit phenylquinone-induced writhing in mouse […]. Type of data set: functional. Summed up:
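Mouse phenylquinone-induced writhing screen. Potency is expressed relative to aspirin (aspirin = 1), with 95% confidence limits where given.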
(In writhing tests, fewer writhes than in controls are read as antinociception.)

`CSc1cc2n(c1C(=O)c1ccc(Cl)cc1)CCC2C(=O)O` (stereo unspecified): the selectivity ratio in data set [1] was determined as 3.5. Moreover, the minimal effective dose in the data set filed under Rattus norvegicus [2] was found to be 1.5 mg/kg.
The compound `CCCCC1C(=O)N(c2ccccc2)N(c2ccccc2)C1=O` [PHENYLBUTAZONE] displayed an ED30 with Rattus norvegicus [3] of 15 mg/kg.
As a reminder, the ED50 is the dose at which the effect has come halfway, by size or by number of responders. A lower ED50 goes with greater potency. Regarding `CCCc1ccc(C(=O)c2c(SC)cc(CC(=O)O)n2C)cc1`, the 50% effect level with Mus musculus (ED50) was put at a dose of 5 mg/kg. This compound also showed an ED30 in the data set with Rattus norvegicus [3] of 0.2 mg/kg.
`CSc1cc(CC(=O)O)n(C)c1C(=O)c1ccc(Cl)cc1`: in the data set with Mus musculus, the ED50 worked out at 56 mg/kg. The ED30 with Rattus norvegicus [3] worked out at 1.5 mg/kg.
Consider `COc1ccc2cc([C@H](C)C(=O)O)ccc2c1` [NAPROXEN], for which the selectivity ratio in data set [1] amounted to 22. Moreover, the minimal effective dose in the data set filed under Rattus norvegicus [2] amounted to 30 mg/kg/day.
In the case of `C=Cc1ccc(C(=O)c2c(SC)cc3n2CCC3C(=O)O)cc1` (stereo unspecified), it took a dose of 38 mg/kg to reach the 50% effect level in the data set with Mus musculus (ED50). In the data set with Rattus norvegicus [3], this compound gave an ED30 of 16 mg/kg.
As for `CSc1cc2n(c1C(=O)c1ccc(C)cc1)CCC2C(=O)O` (stereo unspecified), the selectivity ratio in data set [1] came to 4. Moreover, in the data set filed under Rattus norvegicus [2], the minimal effective dose was determined as 19 mg/kg.
`CCOc1ccc(C(=O)c2c(SC)cc3n2CCC3C(=O)O)cc1` (stereo unspecified): the ED50 with Mus musculus was under 13 mg/kg. Further, the ED30 in the data set on Rattus norvegicus [3] is 4 mg/kg.
In the same order, the values of `CSc1cc2n(c1C(=O)c1ccc(C3CC3)cc1)CCC2C(=O)O` (stereo unspecified) are 25 mg/kg and 13 mg/kg.
With `CCOc1ccc(C(=O)c2c(SC)cc(CC(=O)O)n2C)cc1`, the 50% effect level in the data set with Mus musculus (ED50) was put at a dose of 6 mg/kg. Besides, in the data set with Rattus norvegicus [3], the ED30 was 3.6 mg/kg.
Take `Cc1cc(CC(=O)O)n(C)c1C(=O)c1ccc(Cl)cc1` [ZOMEPIRAC]: the selectivity ratio in data set [1] came out at 17. Also, in the data set listed under Rattus norvegicus [2], the minimal effective dose came to 10 mg/kg.
With `CSc1cc(CC(=O)O)n(C)c1C(=O)c1ccc(C2CC2)cc1`, the 50% effect level in the data set on Mus musculus (ED50) was put at a dose of 30 mg/kg. Also, the ED30 in the data set on Rattus norvegicus [3] was 10 mg/kg.
As for `CSc1cc2n(c1C(=O)c1ccc(C(F)(F)F)cc1)CCC2C(=O)O` (stereo unspecified), the ED50 with Mus musculus was 50 mg/kg. This compound gave an ED30 in the data set with Rattus norvegicus [3] of 15 mg/kg.
For the compound `CSc1cc(CC(=O)O)n(C)c1C(=O)c1ccc(C)cc1`, the selectivity ratio in data set [1] is over 4.5. In the data set filed under Rattus norvegicus [2], the minimal effective dose was over 45 mg/kg.
In the data set on Mus musculus, `COc1ccc(C(=O)c2c(SC)cc3n2CCC3C(=O)O)cc1` (stereo unspecified) yielded an ED50 of 50 mg/kg. Besides, in the data set with Rattus norvegicus [3], the ED30 was under 10 mg/kg.
`CCc1ccc(C(=O)c2c(SC)cc3n2CCC3C(=O)O)cc1` (stereo unspecified) had an ED50 in the data set on Mus musculus of 70 mg/kg. Further, the ED30 in the data set with Rattus norvegicus [3] came to 16 mg/kg.
`CC(=O)Oc1ccccc1C(=O)O` [ASPIRIN]: in the data set on Mus musculus, the 50% effect level (ED50) was put at a dose of 70 mg/kg.
In the data set with Mus musculus, `CSc1cc2n(c1C(=O)c1ccc(C3CCCCC3)cc1)CCC2C(=O)O` (stereo unspecified) had a median effective dose (ED50) of under 3 mg/kg. Besides, in the data set on Rattus norvegicus [3], the ED30 was under 1 mg/kg.
Turning to `O=C(c1ccccc1)c1ccc2n1CCC2C(=O)O` (stereo unspecified) [KETOROLAC], the selectivity ratio in data set [1] was determined as 18. Further, in the data set filed under Rattus norvegicus [2], the minimal effective dose came to 5 mg/kg.
In the case of `CSc1cc2n(c1C(=O)c1ccc(Br)cc1)CCC2C(=O)O` (stereo unspecified), the ED50 with Mus musculus was under 9 mg/kg. In the data set on Rattus norvegicus [3], this compound had an ED30 of 26 mg/kg.
Turning to `CSc1cc(CC(=O)O)n(C)c1C(=O)c1ccccc1`, the ED50 in the data set on Mus musculus is over 11 mg/kg. The same compound returned an ED30 with Rattus norvegicus [3] of 1 mg/kg.
In the same order, the values of `CSc1cc(CC(=O)O)n(C)c1C(=O)c1ccc(F)cc1` are 37 mg/kg and 0.5 mg/kg.
As for `CCCc1ccc(C(=O)c2c(SC)cc3n2CCC3C(=O)O)cc1` (stereo unspecified), it took a dose of 7 mg/kg to reach the 50% effect level in the data set with Mus musculus (ED50). Also, the ED30 with Rattus norvegicus [3] was determined as 2.5 mg/kg.
The corresponding values for `CSc1cc2n(c1C(=O)c1ccc(OC(C)C)cc1)CCC2C(=O)O` (stereo unspecified) are 1 mg/kg and under 1 mg/kg.
As for `CS(=O)(=O)c1cc2n(c1C(=O)c1ccc(Br)cc1)CCC2C(=O)O` (stereo unspecified), the ED30 in the data set on Rattus norvegicus [3] is under 1 mg/kg.
`CSc1ccc(C(=O)c2c(SC)cc3n2CCC3C(=O)O)cc1` (stereo unspecified) returned an ED50 in the data set with Mus musculus of 50 mg/kg. Besides, the ED30 in the data set on Rattus norvegicus [3] was found to be 10 mg/kg.
The compound `CSc1cc2n(c1C(=O)c1ccc(F)cc1)CCC2C(=O)O` (stereo unspecified) showed a median effective dose (ED50) in the data set on Mus musculus of 60 mg/kg. In the data set with Rattus norvegicus [3], the ED30 is under 10 mg/kg.
